Measurements from ChEMBL document CHEMBL1142234, “Structure-based discovery of an inhibitor of Arf activation by Sec7 domains through targeting of protein-protein complexes” (Proc Natl Acad Sci U S A, 2007).
Active and inactive are the calls of the source. The calls are words filed in the database; no cut-off is given here.

Experiments:
[1] = Inhibition of delta14 Arf5 activation stimulated by Sec7 domain of BIG1
HeLa [2] = assay: Dispersion of cis golgi marker betaCoP in human HeLa cells at 100 uM for 2 hrs; format: functional, cell-based
Summary of the method: (§1)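 HeLa cells were exposed 2 h to 100 μM compound, with 0.5% DMSO as vehicle control, then fixed. Primary antibody was applied overnight at 4°C in PBS/0.25% BSA/0.01% Tween 20/0.01% saponin: TGN46 1:200, βCOP 1:100, KDEL receptor 1:500. Alexa 488 secondary was applied 20 min at room temperature. Marker localisation was imaged by confocal microscopy.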

[3] = molecular target: ADP-ribosylation factor 1 (Homo sapiens) (UniProt P84077); assay: Inhibition of ARNO-stimulated nucleotide exchange of Arf1
Summary of the method: (§2)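 GDP-loaded Arf isoforms truncated of the N-terminal helix (1 μM) with 50 nM Sec7 GEF. Runs were done with or without 150 μM inhibitor, preincubated 5 min, at 37°C in Tris pH 8/NaCl/MgCl2/2-mercaptoethanol buffer. Reaction was started with 2 μM mGTP and nucleotide exchange followed by time-resolved fluorescence.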

HeLa [4] = assay: Inhibition of endogenous Arf activation in human HeLa cells; format: cell-based
Summary of the method: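 Activation of endogenous Arf proteins in HeLa cells was measured by pull-down of GTP-loaded Arf through binding to the GGA3 effector.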

[5] = Inhibition of mGDP/GTP exchange on delta17 Arf1 at 150 uM
[6] = molecular target: ADP-ribosylation factor 1 (Homo sapiens) (UniProt P84077); assay: Reduction in nucleotide exchange on Arf1 using ARNO4M
Summary of the method: (§3)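 [Δ17]Arf1 lacking its N-terminal helix, GDP-loaded, with the BFA-sensitised Sec7 domain of human ARNO (4 mutations). Inhibitor was preincubated 5 min, then GTP or mGTP was added. Apparent rate constants were fitted. Means ± SD of ≥3 independent experiments.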

Homo sapiens [7] = species on record: Homo sapiens; assay: Effect on activation of human RhoG/TriD1 at 150 uM
Summary of the method: (§4)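 Specificity panel: each small GTPase (1 μM, GST-fused RhoG or RhoA) with its GEF (50 nM; DH1 domain of TRIO or DH domain of GEF337), with or without 150 μM inhibitor. Exchange started with 2 μM mGTP and followed by time-resolved fluorescence.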

HeLa [8] = assay: Dispersion of cis golgi marker KDEL in human HeLa cells at 100 uM for 2 hrs; format: functional, cell-based; summary of the method: as §1
[9] = Inhibition of GTP binding to Arf-ARNO complex
Summary of the method: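 Nucleotide-free Arf1/ARNO complex made by removing GDP with alkaline phosphatase (20 units) plus 2 mM EDTA. GTP binding to the complex (0.2 μM) started with 1 μM mGTP, with or without 150 μM inhibitor. Mant fluorescence read at 37°C in Tris pH 8 buffer with MgCl2; mean ± SD of ≥3 experiments.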

HeLa [10] = assay: Dispersion of trans golgi marker TGN46 in human HeLa cells at 100 uM for 2 hrs; format: functional, cell-based; summary of the method: as §1
[11] = Inhibition of mGTP/GTP exchange on delta17 Arf1 at 150 uM
[12] = molecular target: ADP-ribosylation factor 5 (Homo sapiens) (UniProt P84085); assay: Inhibition of ARNO-stimulated nucleotide exchange of Arf5; summary of the method: as §2
[13] = Inhibition of delta17 Arf1 activation stimulated by Sec7 domain of BIG1
Homo sapiens [14] = species on record: Homo sapiens; assay: Effect on activation of human RhoA/Gef337 at 150 uM; summary of the method: as §4
MDCK [15] = assay: Inhibition of rate of migration of MDCK cells expressing endogenous levels of ARNO; format: functional, cell-based; conditions: Canis lupus familiaris
Summary of the method: (§5)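 MDCK cells carrying tetracycline-repressible myc-wt-ARNO were grown as monolayers on collagen I and scratch-wounded. Cells were kept in MEM/5% FBS with or without compound. Doxycycline at 20 ng/ml repressed the transgene (endogenous ARNO only); without it, wt-ARNO was expressed. Wound closure was imaged every 5 min for 16 h at 37°C. Rate (μm2/h) was taken from hourly area increments over 8 h. Means ± SD of ≥3 experiments.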

Homo sapiens [16] = species on record: Homo sapiens; assay: (§6) Inhibition of human Arf-GDP-ARNO complex at 100 uM by fluorescence anisotropy
Summary of the method: (§7)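 Alexa 488 N-terminally labelled [Δ17]Arf1-GDP was held at 10 nM and titrated by serial dilution of wild-type ARNO Sec7, starting at 400 μM, with or without 100 μM inhibitor.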

MDCK [17] = assay: Inhibition of rate of migration in MDCK cells expressing wild type ARNO; format: functional, cell-based; conditions: Canis lupus familiaris; summary of the method: as §5
[18] = molecular target: ADP-ribosylation factor 6 (Homo sapiens) (UniProt P62330); assay: Inhibition of ARNO-stimulated nucleotide exchange of Arf6; summary of the method: as §2
MDCK [19] = assay: Increase in rate of migration of MDCK cells expressing wild type ARNO relative to non-induced wild type ARNO cells; format: functional, Canis lupus familiaris
Summary of the method: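 MDCK cells stably carrying N-terminal c-myc wt-ARNO under a tetracycline-repressible transactivator, grown on collagen I (3 μg/ml). Confluent monolayers were scratch-wounded, then kept in MEM/5% FBS with 20 ng/ml doxycycline (repressed) or without it (induced). Time-lapse imaging every 5 min for 16 h at 37°C, 5% CO2. Wound-area rate (μm2/h) was taken over 1-h intervals for 8 h; mean ± SD, ≥3 experiments.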

[20] = Inhibition of delta17 Arf1 using ARNO4M; conditions: read-out: Ki app; summary of the method: as §3
[21] = as §6; summary of the method: as §7

Sequence of ADP-ribosylation factor 1 (Homo sapiens) (P84077 whole entry, the tested form may be a part, canonical isoform): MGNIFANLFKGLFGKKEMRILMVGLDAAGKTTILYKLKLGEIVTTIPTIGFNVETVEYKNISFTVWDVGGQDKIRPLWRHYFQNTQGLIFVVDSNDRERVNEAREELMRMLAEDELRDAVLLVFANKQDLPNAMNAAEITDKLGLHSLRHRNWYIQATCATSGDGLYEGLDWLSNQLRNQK
Sequence of ADP-ribosylation factor 5 (Homo sapiens) (P84085 whole entry, the tested form may be a part): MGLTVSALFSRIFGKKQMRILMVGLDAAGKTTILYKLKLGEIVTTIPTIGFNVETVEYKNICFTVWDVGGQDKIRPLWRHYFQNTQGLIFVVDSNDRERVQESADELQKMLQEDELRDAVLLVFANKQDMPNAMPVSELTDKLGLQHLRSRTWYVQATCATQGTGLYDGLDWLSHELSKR
Sequence of ADP-ribosylation factor 6 (Homo sapiens) (P62330 whole entry): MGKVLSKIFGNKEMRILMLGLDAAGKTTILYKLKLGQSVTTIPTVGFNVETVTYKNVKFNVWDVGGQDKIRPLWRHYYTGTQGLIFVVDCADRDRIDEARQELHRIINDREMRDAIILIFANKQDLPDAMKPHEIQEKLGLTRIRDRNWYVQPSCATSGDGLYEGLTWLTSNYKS

O=[N+]([O-])c1ccc(Nc2c([N+](=O)[O-])ccc3c2=NC2(CCCCC2)N=3)cc1
Activity [1]: Active
Activity (HeLa [2]): Active
Activity [3]: Active
Activity (HeLa [4]): Active
Kapp [5]: 0.0004 s⁻¹
Kapp [6]: 0.0078 s⁻¹
Activity (Homo sapiens [7]): 0.003 s⁻¹
Activity (HeLa [8]): Active
Kapp [9]: 0.085 s⁻¹
Activity (HeLa [10]): Active
Kapp [11]: 0.0005 s⁻¹
Activity [12]: Active
Activity [13]: Active
Activity (Homo sapiens [14]): 0.0028 s⁻¹
Activity (MDCK [15]): Active
Activity (Homo sapiens [16]): inactive
Activity (MDCK [17]): Active
Activity [18]: inactive
Activity (MDCK [19]): 54%

C[C@H]1CCC/C=C/[C@@H]2C[C@H](O)C[C@H]2[C@H](O)/C=C/C(=O)O1 [BREFELDIN A]
Activity (HeLa [2]): Active
Activity (HeLa [8]): Active
Ki [20]: 15 µM
Kd [21]: 8.6 µM
